tested on: Severe acute respiratory syndrome coronavirus 2; assay: Binding affinity to N-terminal 6-histidine tagged Severe acute respiratory syndrome coronavirus 2 nucleocapsid protein overexpressed in Escherichia coli BL21 (DE3) assessed as response unit by SPR assay
Summary of the method: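 Single-concentration binding screen: compounds at 200 μM over a surface carrying >10000 RU NPro. 120 s contact, 180 s dissociation, running buffer with 5% DMSO, solvent correction applied. Running buffer served as negative control.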

SMILES	Activity
COc1cc2c(cc1OC)-c1cccc(C)c1N(C(=O)C(F)(F)F)C2	57.5 RU
CCC(=O)Nc1cccc2c1N(CC)Cc1cc(OC)c(OC)cc1-2	10.6 RU
CCN1Cc2cc(OC)c(OC)cc2-c2cccc(NC(=O)C(C)C)c21	11.8 RU
CCc1cccc2c1N(C)Cc1cc(OCc3cc(C)nn3C)c(OCc3cc(C)nn3C)cc1-2	211 RU
CCn1c(=O)c2cc(OC)c(OC)cc2c2cccc(C(=O)O)c21	33.5 RU
CCN1Cc2cc(OC)c(OC)cc2-c2cccc(NCC(F)(F)F)c21	125 RU
CCN1Cc2cc(OC)c(OC)cc2-c2cccc(NC(C)=O)c21	14.3 RU
CCc1cccc2c1N(C(=O)CBr)Cc1ccc(OC)cc1-2	22 RU
CCn1c(=O)c2cc(OC)c(OC)cc2c2cccc(NC(=O)CCC(=O)OC)c21	13.1 RU
CCN1Cc2cc(OC)c(OC)cc2-c2cccc(NC(=O)C(F)(F)F)c21	101 RU
COc1ccc2c(c1)CN(C)c1c(C)cccc1-2	34.9 RU
CCn1c(=O)c2cc(OC)c(OC)cc2c2cccc(NC(C)=O)c21	17.7 RU
CCc1cccc2c1ncc1ccc(OC)cc12	30.7 RU
CCN1Cc2cc(OC)c(OC)cc2-c2cccc(N)c21	145 RU
Cc1cccc2c1N(C)Cc1cc(O)ccc1-2	35 RU
COc1cc2cnc3c(C)cccc3c2cc1OC	29.4 RU
CCn1c(=O)c2cc(OC)c(OC)cc2c2cccc(N)c21	23.1 RU

tested on: not listed separately; assay: Binding affinity to N-terminal 6-histidine tagged Severe acute respiratory syndrome coronavirus 2 nucleocapsid protein overexpressed in Escherichia coli BL21 (DE3) assessed as dissociation constant by SPR assay

SMILES	Kd
CCc1cccc2c1N(C)Cc1cc(OCc3cc(C)nn3C)c(OCc3cc(C)nn3C)cc1-2	10.8 µM
CCN1Cc2cc(OC)c(OC)cc2-c2cccc(NCC(F)(F)F)c21	10.4 µM
